High-throughput results (PubChem)
Kir21 block = inhibitors of mouse Kir2.1 inward-rectifier potassium channel | AID 1672, 2009 | HEK293-Kir2.1, FluxOR thallium flux fluorescence; stronger effect = lower value | 0.85% of 310,000 active | Inward rectifier potassium channel 2 (Mus musculus), P35561 | B-score at 10 µM;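 active = fluorescence ratio B-score at or below minus 3 SD of library scores, with starting-brightness B-score within 2 SD, cut at about -4.2 in these data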;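 note: channel flux triggered by added potassium and thallium sulfate stimulus; B-score of peak minus minimum fluorescence over baseline after thallium stimulus; more negative B-score means stronger Kir2.1 block with less thallium influx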
KCNQ1 pot = potentiators or activators of KCNQ1 channel, primary screen, cell-based, thallium flux, high-throughput | AID 2648, 2010 | B-score at 10 µM | 0.35% of 310,000 active | Potassium voltage-gated channel subfamily KQT member 1 (Homo sapiens), P51787 | CHO-K1 KCNQ1, thallium flux FluxOR fluorescence; stronger effect = higher value;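 active = fluorescence ratio B-score, a plate-corrected score, at least three library SD, with initial intensity B-score within 5 SD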
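Test system: CHO-K1 cells stably expressing KCNQ1 / Medium: assay buffer / Also added: depolarizing K+/Tl+ stimulus, K2SO4 and Tl2SO4 each 12.5 mM in 5x stock / Incubation: 90 min dye loading and 20 min compound exposure, both at room temperature / Signal: thallium influx via FluxOR fluorescence, kinetic imaging / Evaluation: B score of baseline-normalized fluorescence ratio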
KCNK3 inh = human KCNK3 channel inhibitors, primary screen, CHO cells, FluxOR thallium flux, B-score. Potassium channel subfamily K member 3 (Homo sapiens), O14649. FluxOR fluorescence; stronger effect = lower value. B-score at 10 µM. 0.84% of 340,000 active. AID 602410, 2012;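 active = B-score under library mean minus 4 SD, starting fluorescence ratio at most library mean plus 5 SD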;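 note: more negative B-score means stronger inhibition of thallium flux through KCNK3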
Target sequence (O14649 whole entry, looked up): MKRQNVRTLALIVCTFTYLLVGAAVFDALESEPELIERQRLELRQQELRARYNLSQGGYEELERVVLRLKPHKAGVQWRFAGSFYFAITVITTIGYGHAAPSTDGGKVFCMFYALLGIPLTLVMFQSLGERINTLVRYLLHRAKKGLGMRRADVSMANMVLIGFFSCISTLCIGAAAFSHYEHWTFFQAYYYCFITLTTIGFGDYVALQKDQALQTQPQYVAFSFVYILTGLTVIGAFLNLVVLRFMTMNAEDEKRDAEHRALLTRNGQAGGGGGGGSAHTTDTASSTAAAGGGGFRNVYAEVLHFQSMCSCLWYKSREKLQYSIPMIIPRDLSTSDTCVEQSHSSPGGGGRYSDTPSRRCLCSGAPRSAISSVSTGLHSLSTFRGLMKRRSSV
hERG rescue = hERG rescue from dofetilide block, primary screen, cell-based, CHO-hERG, FluxOR thallium flux, dofetilide IC70. activation (rescue from dofetilide block), less the hit threshold, % at 10 µM. 0.51% of 310,000 active. dofetilide IC70 present;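 active = activation above the mean of controls blocked by dofetilide plus 5 SD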;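 note: thallium influx through hERG after potassium depolarization seen as dye fluorescence rise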
KCNK9 inh = KCNK9 potassium channel inhibitors, primary screen, HEK293 cells, thallium flux. 1.2% of 310,000 active. FluxOR thallium flux fluorescence; stronger effect = lower value. B-score at 10 µM. AID 488922, 2010. Potassium channel subfamily K member 9 (Homo sapiens), Q9NPC2;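 active = ratio B-score over 3 SD below the library mean, with starting fluorescence within 5 SD of its mean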;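 note: negative B-score means less thallium flux so channel inhibition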
KCNQ1 inh = inhibitors of human KCNQ1 channel, primary screen, cell-based, thallium flux, high-throughput; Potassium voltage-gated channel subfamily KQT member 1 (Homo sapiens), P51787; CHO-K1 KCNQ1, FluxOR thallium flux fluorescence; stronger effect = higher value; B-score at 10 µM; 1.3% of 310,000 active;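 active = compounds whose thallium flux B-score, printed positive for inhibition, exceeds three library SD while starting fluorescence stays within three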;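 note: channel opened by potassium depolarization with thallium stimulus after 20 min compound exposure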
KCNK3 confirm = retest of human KCNK3 channel inhibitors, confirmation, CHO cells, FluxOR thallium flux, triplicate | FluxOR fluorescence; 0% buffer, 100% carvedilol maximal block | shares compounds with KCNK3 inh | 99% of 2,400 active | AID 651638, 2012 | ratio percent of control, % at 10 µM;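 active = ratio percent of control, averaged over triplicates, above buffer control mean plus 5 SD, cut at about 64% in these data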;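 note: ratio is the fluorescence rise from min to max over baseline after thallium stimulus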
KCNK3 uninduced = thallium flux inhibition in non-induced cells, primary screen, counter-screen for KCNK3 inhibitor project, cell-based, non-induced KCNK3 line, FluxOR thallium, triplicate | shares compounds with KCNK3 inh | thallium flux ratio (lower = more inhibition) at 10 µM | 40% of 2,400 active | non-induced KCNK3 parental cells; stronger effect = lower value;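 active = thallium flux ratio, averaged over three wells, more than 5 SD below the buffer control mean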;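 note: host cells are CHO cells without KCNK3 induction; ratio is peak minus trough fluorescence over baseline then normalized to buffer controls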
* hit, by the source's call; i = inactive; . = not tested or not shown. Shown are actives, neighbours in structure and some others; about 3.8% of the full set was active somewhere.

SMILES | Kir21 block | KCNQ1 pot | KCNK3 inh | hERG rescue | KCNK9 inh | KCNQ1 inh | KCNK3 confirm | KCNK3 uninduced
COc1ccccc1CNS(=O)(=O)CCNCc1ccco1 | . | . | i | . | . | . | . | .
CCC1CCCCN1S(=O)(=O)c1ccc(NC(=O)c2ccncc2)cc1 (stereo not given) | 0.18 | i | -9.99* | -5.9 | i | i | 121.3* | i
Cc1c(OCC(=O)NC2CCN(Cc3ccccc3)CC2)ccc2c3c(c(=O)oc12)CCC3 | -1.62 | i | i | -10.4 | i | i | . | .
CCc1ccc(CNC(=O)CCn2ccc3cc(S(=O)(=O)N4CCCC4)ccc32)cc1 | -1.3 | i | -10.4* | -6.5 | i | i | 117.3* | 0.154*
O=C(NCc1ccc2c(c1)OCO2)c1ccc(CSCc2ccc(Cl)cc2)o1 | -0.07 | i | -8.79* | -8.2 | i | i | 96.3* | 0.138*
N#Cc1ccc(OCC(=O)N/N=C2/CC(c3ccccc3)Oc3ccccc32)cc1 (stereo not given) | 1.31 | i | i | -2.1 | i | i | . | .
O=C(O)C(=O)/C(=C\c1cccc2ccccc12)c1ccc2ccccc2n1 | 0.01 | i | -9.09* | -2.5 | i | i | 137.3* | i
COc1ccc(OC)c(-c2nn(-c3ccccc3)cc2C(=O)NCC(c2cccs2)N2CCOCC2)c1 (stereo not given) | 0.1 | i | i | -15.2 | i | i | . | .
Cc1cc2oc(=O)cc(CN(C)Cc3cccc(F)c3)c2cc1C | 0.07 | i | -8.73* | -8.3 | i | i | 112.0* | i
CCOC(=O)c1c(NC(=O)CSc2nnc(CNc3ccc(Cl)cc3)o2)sc(C)c1C | -0.17 | i | -9.55* | -11.8 | i | i | 90.0* | i
Oc1c(CN2CCOCC2)cc(CN2CCOCC2)c(O)c1CN1CCOCC1 | . | . | i | . | . | . | . | .
O=C1N(Cc2cccc(Cl)c2)C[C@@H]2C[C@@H](c3ccco3)N3CCC[C@@]123 | 0.07 | i | -9.24* | -8.5 | i | i | 88.3* | i
COc1ccc(-c2cnnn2-c2ccc([N+](=O)[O-])cc2)cc1 | 0.05 | i | i | -6.5 | i | i | . | .
C/C(=N\N=C1\NC(=O)C(Cc2ccccc2)S1)c1ccccc1 (stereo not given) | 1.04 | i | -10.3* | -2.7 | i | i | 102.7* | 0.157*
COCCCNC(=O)C(=O)NC1CCCCC1C (stereo not given) | 0.93 | i | i | -11.7 | i | i | . | .
COCCN(C(=O)COC(=O)c1c(NC(C)=O)sc(C)c1C)c1c(N)n(Cc2ccccc2)c(=O)[nH]c1=O | 2.05 | i | -9.39* | -14.4 | i | i | 97.0* | i
COc1cccc(C(=O)Nc2ccc(-n3nncc3C(C)(C)C)cc2)c1 | -0.02 | i | i | -8.6 | i | i | . | .
C=C/C(C)=C/CC1C(=C)CCC2C(C)(C(=O)O)CCCC12C (stereo not given) | 2.42 | i | i | -8.7 | i | i | . | .
CCOC(=O)/C(=N\Nc1ccc(Br)cc1)N1CCN(c2ccccc2OC)CC1 | . | . | i | . | . | . | . | .
O=C(COC(=O)Cc1ccc(S(=O)(=O)N2CCOCC2)s1)Nc1ccccc1Cl | . | . | i | . | . | . | . | .
O=C(COc1cccc(NC(=O)c2cccc([N+](=O)[O-])c2)c1)c1ccc(Br)cc1 | 0.47 | i | -11* | -2.6 | i | i | 96.3* | 0.145*
